Source: ChEMBL document CHEMBL1687802, “An RpoB mutation confers dual heteroresistance to daptomycin and vancomycin in Staphylococcus aureus” (2010)
≈ marks a conversion by molar mass, not a printed value.

Tests used:
Staphylococcus aureus [1] = experiment: Antimicrobial activity against methicillin-resistant Staphylococcus aureus N315deltaIP after 24 hrs by Etest method; type: functional
In short: (§1)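 Etest MICs (daptomycin, vancomycin, oxacillin, rifampin) on Mueller-Hinton agar, with the daptomycin medium supplemented with 50 mg/liter Ca2+. Plates were swabbed from a 0.5 McFarland suspension, strips were applied 10 min later, and plates were read after 24 h at 37°C. Strains were pKOR1 allelic-replacement mutants or revertants of N315ΔIP (mecI-inactivated, beta-lactamase plasmid cured) or 10*3d1, grown in BHI broth at 37°C.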

Staphylococcus aureus [2] = experiment: Antimicrobial activity against methicillin-resistant Staphylococcus aureus N315deltaIP harboring rpoB A621E mutant gene after 24 hrs by Etest method; type: functional; in short: as §1
Staphylococcus aureus [3] = experiment: Antimicrobial activity against methicillin-resistant Staphylococcus aureus N315deltaIP harboring hypothetical protein SA1826 14A mutant after 24 hrs by Etest method; type: functional; in short: as §1
Staphylococcus aureus [4] = experiment: Antimicrobial activity against methicillin-resistant Staphylococcus aureus N315deltaIP harboring hypothetical protein SA1826 14E mutant gene after 24 hrs by Etest method; type: functional; in short: as §1
Staphylococcus aureus [5] = experiment: Antimicrobial activity against methicillin-resistant Staphylococcus aureus 10*3d1 harboring hypothetical protein SA1826 14A mutant gene after 24 hrs by Etest method; type: functional; details: 10*3d1, 24 h; in short: as §1
Staphylococcus aureus [6] = experiment: Antimicrobial activity against methicillin-resistant Staphylococcus aureus 10*3d1 harboring hypothetical protein SA1826 14E mutant gene after 24 hrs by Etest method; type: functional; details: 10*3d1, 24 h; in short: as §1
Staphylococcus aureus [7] = experiment: Antimicrobial activity against methicillin-resistant Staphylococcus aureus 10*3d1 harboring hypothetical protein SA1826 14A mutant and rpoB 621A mutant after 24 hrs by Etest method; type: functional; details: 10*3d1, 24 h; in short: as §1
Staphylococcus aureus [8] = experiment: Antimicrobial activity against methicillin-resistant Staphylococcus aureus 10*3d1 harboring hypothetical protein SA1826 14A(-) and rpoB 621E mutant gene after 24 hrs by Etest method; type: functional; details: 10*3d1, 24 h; in short: as §1
Staphylococcus aureus [9] = experiment: Antimicrobial activity against vancomycin-intermediate Staphylococcus aureus MU50 by Etest method; type: functional
Staphylococcus aureus [10] = experiment: Antimicrobial activity against vancomycin-intermediate Staphylococcus aureus MI by Etest method; type: functional
Staphylococcus aureus [11] = experiment: Antimicrobial activity against vancomycin-intermediate Staphylococcus aureus MU50-PR selected at 4 mg/L of vancomycin by Etest method; type: functional
Staphylococcus aureus [12] = experiment: Antimicrobial activity against vancomycin-intermediate Staphylococcus aureus MI-PR selected at 4 mg/L of vancomycin by Etest method; type: functional
Staphylococcus aureus [13] = experiment: Antimicrobial activity against vancomycin-susceptible Staphylococcus aureus MI-P84 by Etest method
Staphylococcus aureus [14] = experiment: Antimicrobial activity against vancomycin-susceptible Staphylococcus aureus MU50-P35 by Etest method
Staphylococcus aureus [15] = experiment: Antimicrobial activity against methicillin-resistant Staphylococcus aureus 10*3d1 harboring rpoB 621E mutation after 24 hrs by Etest method; details: 10*3d1, 24 h
Staphylococcus aureus [16] = experiment: Antimicrobial activity against methicillin-resistant Staphylococcus aureus N315deltaIP harboring rpoB 621A mutant after 24 hrs by Etest method
Staphylococcus aureus [17] = experiment: Antimicrobial activity against vancomycin-intermediate Staphylococcus aureus MU50-P35 selected at 4 mg/L of compound by Etest method
Staphylococcus aureus [18] = experiment: Antimicrobial activity against vancomycin-intermediate Staphylococcus aureus MU50-PR selected at 4 mg/L of compound by Etest method
Staphylococcus aureus [19] = experiment: Antimicrobial activity against vancomycin-intermediate Staphylococcus aureus MI-P84 selected at 4 mg/L of compound by Etest method
Staphylococcus aureus [20] = experiment: Antimicrobial activity against vancomycin-intermediate Staphylococcus aureus MI-PR selected at 4 mg/L of compound by Etest method

| SMILES | MIC (Staphylococcus aureus [1]) [µg/mL] | MIC (Staphylococcus aureus [2]) [µg/mL] | MIC (Staphylococcus aureus [3]) [µg/mL] | MIC (Staphylococcus aureus [4]) [µg/mL] | MIC (Staphylococcus aureus [5]) [µg/mL] | MIC (Staphylococcus aureus [6]) [µg/mL] | MIC (Staphylococcus aureus [7]) [µg/mL] | MIC (Staphylococcus aureus [8]) [µg/mL] | MIC (Staphylococcus aureus [9]) [µg/mL] | MIC (Staphylococcus aureus [10]) [µg/mL] | MIC (Staphylococcus aureus [11]) [µg/mL] | MIC (Staphylococcus aureus [12]) [µg/mL] | MIC (Staphylococcus aureus [13]) [µg/mL] | MIC (Staphylococcus aureus [14]) [µg/mL] | MIC (Staphylococcus aureus [15]) [µg/mL] | MIC (Staphylococcus aureus [16]) [µg/mL] | MIC (Staphylococcus aureus [17]) [µg/mL] | MIC (Staphylococcus aureus [18]) [µg/mL] | MIC (Staphylococcus aureus [19]) [µg/mL] | MIC (Staphylococcus aureus [20]) [µg/mL] |
| --- | --- | --- | --- | --- | --- | --- | --- | --- | --- | --- | --- | --- | --- | --- | --- | --- | --- | --- | --- | --- |
| CCCCCCCCCC(=O)N[C@@H](Cc1c[nH]c2ccccc12)C(=O)N[C@H](CC(N)=O)C(=O)N[C@@H](CC(=O)O)C(=O)N[C@@H]1C(=O)NCC(=O)N[C@@H](CCCN)C(=O)N[C@@H](CC(=O)O)C(=O)N[C@H](C)C(=O)N[C@@H](CC(=O)O)C(=O)NCC(=O)N[C@H](CO)C(=O)N[C@@H]([C@H](C)CC(=O)O)C(=O)N[C@@H](CC(=O)c2ccccc2N)C(=O)O[C@@H]1C | 0.38 (≈ 0.234 µM) | 1.5 (≈ 0.926 µM) | 0.25 (≈ 0.154 µM) | 0.25 (≈ 0.154 µM) | 1.5 (≈ 0.926 µM) | 1.5 (≈ 0.926 µM) | 0.25 (≈ 0.154 µM) | 1.5 (≈ 0.926 µM) | 2 (≈ 1.23 µM) | 2 (≈ 1.23 µM) | 2 (≈ 1.23 µM) | 2 (≈ 1.23 µM) | 0.5 (≈ 0.309 µM) | 0.5 (≈ 0.309 µM) | 2 (≈ 1.23 µM) | 0.25 (≈ 0.154 µM) | – | – | – | – |
| Cc1onc(-c2ccccc2)c1C(=O)N[C@@H]1C(=O)N2[C@@H]1SC(C)(C)[C@@H]2C(=O)O [OXACILLIN] | 48 (≈ 120 µM) | > 256 | > 256 | > 256 | > 256 | > 256 | > 256 | > 256 | – | – | – | – | – | – | > 256 | > 256 | – | – | – | – |
| CO[C@H]1/C=C/O[C@@]2(C)Oc3c(C)c(O)c4c(O)c(c(/C=N/N5CCN(C)CC5)c(O)c4c3C2=O)NC(=O)/C(C)=C\C=C\[C@H](C)[C@H](O)[C@@H](C)[C@@H](O)[C@@H](C)[C@H](OC(C)=O)[C@@H]1C [RIFAMPIN] | 0.006 (≈ 0.00729 µM) | 0.006 (≈ 0.00729 µM) | 0.006 (≈ 0.00729 µM) | 0.006 (≈ 0.00729 µM) | 0.006 (≈ 0.00729 µM) | 0.006 (≈ 0.00729 µM) | 0.006 (≈ 0.00729 µM) | 0.006 (≈ 0.00729 µM) | – | – | – | – | – | – | 0.006 (≈ 0.00729 µM) | 0.006 (≈ 0.00729 µM) | – | – | – | – |
| CN[C@H](CC(C)C)C(=O)N[C@H]1C(=O)N[C@@H](CC(N)=O)C(=O)N[C@H]2C(=O)N[C@H]3C(=O)N[C@H](C(=O)N[C@H](C(=O)O)c4cc(O)cc(O)c4-c4cc3ccc4O)[C@H](O)c3ccc(c(Cl)c3)Oc3cc2cc(c3O[C@@H]2O[C@H](CO)[C@@H](O)[C@H](O)[C@H]2O[C@H]2C[C@](C)(N)[C@H](O)[C@H](C)O2)Oc2ccc(cc2Cl)[C@H]1O [VANCOMYCIN] | 0.5 (≈ 0.345 µM) | 3 (≈ 2.07 µM) | 0.5 (≈ 0.345 µM) | 0.5 (≈ 0.345 µM) | 3 (≈ 2.07 µM) | 3 (≈ 2.07 µM) | 0.75 (≈ 0.518 µM) | 3 (≈ 2.07 µM) | 6 (≈ 4.14 µM) | 7 (≈ 4.83 µM) | – | – | – | – | 3 (≈ 2.07 µM) | 0.25 (≈ 0.173 µM) | 2 (≈ 1.38 µM) | 6 (≈ 4.14 µM) | 1 (≈ 0.69 µM) | 6 (≈ 4.14 µM) |
